Source: PubChem BioAssay (Broad Institute)
SKKanGAS inh: SKKanGAS growth inhibition; 300,000 tested, 1.3% active; inhibition, % at 7.5 µM; S. pyogenes SKKanGAS, kanamycin growth, BacTiter-Glo, 6 h;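 active means mean replicate score, as percent of positive control median, at least 50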;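 further: strain carries kanamycin resistance gene driven by streptokinase promoter and grows in 40 µg/ml kanamycin; loss of luminescence reflects streptokinase promoter inhibition or plain growth inhibition; 0% = median of DMSO wells and 100% = positive control at its reference dose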
CSC inhib: blocks cancer stem cells; inhibition, % at 7.5 µM; AID 2717; cancer stem cell-like cells viability, luminescence; 300,000 tested, 1.1% active; in the data active means inhibition above about 75%; tested in HMLE shEcad cells
PfHsp90 yeast 2: growth inhibition of yeast expressing Plasmodium Hsp90; 310,000 tested, 0.32% active; S. cerevisiae expressing PfHsp90, BacTiter-Glo ATP, 48 h; yeast lacking PDR1 and PDR3 efflux regulators; inhibition, % at 9.4 µM; AID 504621;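 active means every replicate shows inhibition above about 80%, whatever the replicate mean, limit read from the data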;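 further: 0% = DMSO neutral controls and 100% = 20 µM radicicol positive controls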
HIF activator: HIF pathway transcriptional activation. U2OS HRE-luciferase reporter, luminescence; normalized: DMSO 0%, desferrioxamine 100%. activation, % at 7.5 µM (by protocol). 300,000 tested, 0.32% active. AID 1910;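 active means mean activation of at least 10% of the iron chelator positive control signal, with at least half of replicates also reaching 10%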
T cruzi inh: T. cruzi replication inhibition | AID 1885 | 300,000 tested, 1.4% active | T. cruzi beta-gal in NIH3T3, luminescence, 90 h | inhibition, % (no concentration beside the values);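 active means mean inhibition across valid replicates above about 55%, limit read from the data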;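 further: signal also drops with host cell toxicity which is not excluded here; 0% = plate median of DMSO wells and 100% = zero luminescence signal; higher percent means less beta-gal luminescence so fewer parasites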
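System: NIH/3T3 fibroblasts plus reporter T. cruzi. Medium: DMEM plus 2% FBS. Probe or stimulus: 5000 reporter trypomastigotes per well. Compound: single 50 nL compound addition per well in DMSO. Incubation: co-culture of at least 90 h after 3 h attachment. Detection: GalScreen β-gal luminescence, detergent lysis, 60 min. Evaluation: parasite load inhibition, %.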
Beta cell apopt: blocks beta cell apoptosis. INS-1E cytokine-induced death, ATP luminescence, 48 h; percent of positive-control rescue, neutral wells zero. protection from apoptosis, % (no concentration beside the values). 300,000 tested, 0.8% active. AID 435005;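 active means Every replicate reaches about 75%, or at least half do and their mean reaches it too, limit read from the data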;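 further: 0% = cytokine-treated negative control wells and 100% = positive control rescue; higher means more ATP so stronger rescue from cytokine killing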
* = called active by the depositor. Compounds with a hit are over-represented: about 3.6% of the library has one in this group of screens.

For S=C(NC1CCCCC1)N1CCn2cccc2C1c1cccnc1 (stereo not drawn) the results were SKKanGAS inh -6, CSC inhib -13, HIF activator -1, T cruzi inh 55* and Beta cell apopt -3.
`N#C/C(N=Nc1ccccc1O)=N\Nc1ccccc1O` gave SKKanGAS inh 36, CSC inhib 9, PfHsp90 yeast 2 20, HIF activator 1, T cruzi inh 29 and Beta cell apopt 115*.
Screening CCOC(=O)C1CCN(C(=O)COC(=O)CN(C)S(=O)(=O)c2ccc(NC(C)=O)cc2)CC1 returned SKKanGAS inh 4, CSC inhib -21, PfHsp90 yeast 2 8, HIF activator 0, T cruzi inh 14 and Beta cell apopt -1.
For Cc1ccccc1OCCOCCN1CCCCCC1 the results were SKKanGAS inh 9, CSC inhib 22, PfHsp90 yeast 2 16, HIF activator 0, T cruzi inh 52 and Beta cell apopt 2.
Screening CCc1ccc(OCC(=O)NNC(=S)NC(=O)C2CC2)c(Br)c1 returned CSC inhib -11, PfHsp90 yeast 2 108* and Beta cell apopt 12.
COc1cc(OC)cc(C(=O)NC(=S)NNC(=O)[C@H]2C[C@@H]2c2ccccc2)c1 was read as SKKanGAS inh 105*, CSC inhib 26, PfHsp90 yeast 2 11, HIF activator 0, T cruzi inh -15 and Beta cell apopt 4.
Cc1ccc2cc(C(c3nnnn3C3CCCC3)N(Cc3ccco3)Cc3cccs3)c(=O)[nH]c2c1 (stereo not drawn) was read as SKKanGAS inh 1, CSC inhib 14, HIF activator 0, T cruzi inh 63* and Beta cell apopt -1.
`O=[N+]([O-])c1cc(Cl)ccc1NCCNc1ncc(C(F)(F)F)cc1Cl` gave SKKanGAS inh 3, CSC inhib 3, PfHsp90 yeast 2 -12, HIF activator 0, T cruzi inh 31 and Beta cell apopt 9.
For Cc1nn(C(C)C)c(C)c1CN1CCCC(C(=O)c2cccc(OC(C)C)c2)C1 (stereo not drawn) the results were SKKanGAS inh -9, CSC inhib 5, PfHsp90 yeast 2 8, HIF activator 0, T cruzi inh 49 and Beta cell apopt 5.
CCCCN(C)C(=O)c1ccc2c(c1)N(CC)C(=O)c1ccccc1S2=O (stereo not drawn) was read as SKKanGAS inh -4, CSC inhib -11, PfHsp90 yeast 2 1, HIF activator -3, T cruzi inh -9 and Beta cell apopt -3.
For COc1cccc(/C=C/C(=C2/C(=O)N(c3ccccc3)N=C2C)c2ccc(Br)cc2)c1OC the results were SKKanGAS inh inconclusive, CSC inhib 76*, PfHsp90 yeast 2 -5, HIF activator 0 and T cruzi inh -13.
For CCCCSc1nc2sc3c(c2c(=O)n1-c1ccc(C)cc1)CCN(C)C3 the results were SKKanGAS inh 24, CSC inhib -2, PfHsp90 yeast 2 -12, HIF activator 0, T cruzi inh inconclusive and Beta cell apopt 134*.
Screening CCCC[n+]1ccn(-c2nc3ccccc3nc2[N-]S(=O)(=O)c2ccc(Br)cc2)c1 returned SKKanGAS inh 5, CSC inhib 4, PfHsp90 yeast 2 -11, HIF activator 0, T cruzi inh 3 and Beta cell apopt -1.
Screening O=C(NC(=S)N1CCCCC1c1cccnc1)c1ccc(F)cc1 (stereo not drawn) returned SKKanGAS inh 99*, CSC inhib -18, PfHsp90 yeast 2 9, HIF activator 0, T cruzi inh -4 and Beta cell apopt -2.
N#Cc1c(N)n(CCCN2CCOCC2)c2nc3ccccc3nc12 was read as CSC inhib -10, PfHsp90 yeast 2 5 and Beta cell apopt 1.
FC(F)(F)c1ccc(C2NCCc3sccc32)cc1 (stereo not drawn) was read as SKKanGAS inh 0, CSC inhib 5, PfHsp90 yeast 2 6, HIF activator 1, T cruzi inh 2 and Beta cell apopt 0.
For COC(=O)[C@@]1(Cc2ccccc2)[C@H]2C(=O)N(Cc3ccccc3)C(=O)[C@H]2[C@H]2CN=C(SCC3CC3)N21 the results were PfHsp90 yeast 2 -6.
`O=C(C[C@@H]1C/C=C\C[C@H](Cc2ccc(F)cc2)C(=O)OCCNC1=O)N[C@H](CO)Cc1ccccc1` gave PfHsp90 yeast 2 -28 and Beta cell apopt 7.
For COc1cc(C(C[N+](=O)[O-])c2c(N)n(C)c(=O)n(C)c2=O)ccc1O (stereo not drawn) the results were SKKanGAS inh 1, CSC inhib -2, PfHsp90 yeast 2 -6, HIF activator 0, T cruzi inh -13 and Beta cell apopt 3.
CC1=C(C(N)=O)C(c2cccs2)n2nc(-c3cccc(C)c3)nc2N1 (stereo not drawn) was read as SKKanGAS inh 0, CSC inhib 4, PfHsp90 yeast 2 -18, HIF activator 0, T cruzi inh 0 and Beta cell apopt -5.
